Sampled rows, rich in hits. Any-hit rate of the full collection: about 3.1%.
OX1R antag-1: OX1R (HCRTR1) antagonists, primary screen, fluorescence, CHO/OX1R cells, Fluo-8 calcium, orexin A; Fluo-8 calcium fluorescence; inhibition, % at 5 µM; 330,000 compounds, 0.43% hits;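 active = inhibition above its plate's threshold, mean inhibition of all tested compounds on the plate plus 3 SD, cut at about 37% in these data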;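 also: 0% = orexin A challenge wells and 100% = SB-334867-A antagonist wells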
Target sequence (O43613 whole entry, looked up): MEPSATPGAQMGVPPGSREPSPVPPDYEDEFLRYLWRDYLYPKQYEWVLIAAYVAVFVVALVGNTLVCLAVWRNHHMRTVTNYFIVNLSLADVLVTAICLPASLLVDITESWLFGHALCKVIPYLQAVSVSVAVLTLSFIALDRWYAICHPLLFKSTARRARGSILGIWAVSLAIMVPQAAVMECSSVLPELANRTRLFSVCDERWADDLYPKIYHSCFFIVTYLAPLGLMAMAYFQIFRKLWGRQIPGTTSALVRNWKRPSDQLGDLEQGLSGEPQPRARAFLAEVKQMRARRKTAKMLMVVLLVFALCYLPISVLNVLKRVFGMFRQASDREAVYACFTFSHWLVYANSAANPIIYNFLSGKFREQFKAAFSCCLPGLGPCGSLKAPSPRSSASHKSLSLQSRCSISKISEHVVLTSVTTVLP
GalR3 antagonist: GalR3 antagonists in HEK293 cells, primary screen, cell-based, fluorescence readout; Galanin receptor type 3 (Homo sapiens), O60755; inhibition, % at 3 µM; HEK293 GalR3-CNG cAMP membrane potential fluorescence; galR3 body fused to GalR1 C-terminus; 360,000 compounds, 0.44% hits;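 active = inhibition above the screen-wide average plus 3 SD, cut at about 13% in these data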;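 also: forskolin and galanin both at EC90 stimulate the cells; cAMP rise reported by CNG channel membrane potential dye signal; 0% = forskolin plus galanin with DMSO and 100% = forskolin alone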
Target sequence (O60755 1-299 limits assumed): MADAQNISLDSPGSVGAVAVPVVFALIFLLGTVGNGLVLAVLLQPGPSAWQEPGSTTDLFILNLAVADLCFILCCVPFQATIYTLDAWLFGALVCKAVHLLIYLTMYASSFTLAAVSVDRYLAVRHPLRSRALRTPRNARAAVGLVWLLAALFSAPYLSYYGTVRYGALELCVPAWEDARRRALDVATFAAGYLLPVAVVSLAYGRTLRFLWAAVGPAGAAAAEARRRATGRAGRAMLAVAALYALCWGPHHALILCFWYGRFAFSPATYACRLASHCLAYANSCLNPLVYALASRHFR
OX1R antag-2: antagonists of human orexin 1 receptor (OX1R); Orexin/Hypocretin receptor type 1 (Homo sapiens), O43613; OX1R-expressing cells, FRET antagonist read-out; inhibition, % at 6.6 µM; 330,000 compounds, 1.8% hits; AID 485270, 2010; in the data active = inhibition mostly above about 38%, no sharp cut-off; inactive = mostly below about 40%;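 also: 0% = agonist challenge alone and 100% = reference antagonist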
CHO parental Ca: ATP-evoked calcium signal inhibitors, parental CHO, primary screen, counter-screen for OX1R antagonist project, cell-based, fluorescence, Fluo-8 calcium dye. parental CHO-K1, ATP-induced calcium, Fluo-8 fluorescence. inhibition, % at 5.6 µM. 330,000 compounds, 0.63% hits. AID 463079, 2010;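 active = inhibition above that plate's mean sample inhibition plus 3 SD, cut at about 26% in these data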;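 also: 0% = ATP-challenged DMSO wells and 100% = DMSO wells without ATP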
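Test system: untransfected parental CHO cell line; also added: ATP stimulus; dosing: 5.6 µM, single dose; signal: calcium-sensitive Fluo-8 fluorescence; measure: percent inhibition of ATP-evoked calcium rise, normalized to controls; benchmarks: low control ATP plus DMSO, high control DMSO only; replication: one well per compound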
GPR7 antagonist: GPR7 receptor antagonists, primary screen, cell-based, fluorescence, single concentration | GPR7-expressing cells, fluorescence antagonist assay | inhibition, % at 4.4 µM | 290,000 compounds, 1.1% hits | AID 1861, 2009; in the data active = inhibition above about 16%, passing the limit was not always enough;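 also: cells stimulated with the agonist NPW; 0% = agonist with vehicle and 100% = vehicle without agonist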
OX1R Fluo8 conf: OX1R (HCRTR1) antagonists, confirmation, fluorescence, CHO/OX1R cells, Fluo-8 calcium, orexin A | shares compounds with OX1R antag-1 | orexin A calcium Fluo-8 fluorescence | inhibition, % at 5 µM | 1,100 compounds, 38% hits | AID 492963, 2010; in the data active = inhibition above about 29%;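 also: 0% = agonist challenge alone and 100% = reference antagonist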
CHO Ca triplic: ATP-evoked calcium inhibition in parental CHO, counter-screen for OX1R antagonist project, cell-based, fluorescence, CHO-K1, triplicate; shares compounds with OX1R antag-1; ATP-induced calcium, Fluo-8 fluorescence; inhibition, % at 5.6 µM; 1,100 compounds, 9.3% hits; AID 492965, 2010;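 active = inhibition above a per-plate limit, the mean inhibition of that plate's test compounds plus 3 SD, cut at about 25% in these data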;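 also: 0% = ATP challenge with DMSO and 100% = DMSO without ATP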
* marks the source's active call; other numbers are inactive results; nt = no result shown.

SMILES	OX1R antag-1	GalR3 antagonist	OX1R antag-2	CHO parental Ca	GPR7 antagonist	OX1R Fluo8 conf	CHO Ca triplic
CCOC(=O)[C@]12CCC=C1N(Cc1ccccc1)C(=O)[C@H](CC(=O)NCc1cccc(C(F)(F)F)c1)C2	nt	-7	nt	nt	nt	nt	nt
CCN1C(=O)[C@H]2[C@@H](c3ccc(C)cc3)N3C(=O)N(c4ccc(C)cc4)C(=O)[C@@]3(Cc3ccc(Cl)cc3)[C@H]2C1=O	-32	-9	14	-20	0	nt	nt
CC(C)c1ccc(CNc2cc(N3CCCC3)ccc2[N+](=O)[O-])cc1	53*	-4	8	8	1	-7	39*
Cc1nc2c(-c3ccc(Cl)cc3)cnn2c2c1CCC2	40*	-5	45	-9	-11	34*	-18
COc1cc(N(C)C)ccc1[C@]1(O)C(=O)N(C)c2ccc(Br)cc21	nt	-4	nt	nt	nt	nt	nt
Cc1cccc(OCCCC(=O)Nc2ccc(Cl)c(S(=O)(=O)N3CCOCC3)c2)c1	35	-2	7	-12	nt	7	8
Cc1ccccc1NS(=O)(=O)c1cc(C(=O)NCCSC2CCCCC2)ccc1C	60*	-5	21	-6	-7	4	-12
CCOc1cc2c(cc1/C=C/c1noc(C)c1[N+](=O)[O-])OC(C)C2 (stereo not drawn)	26	-6	21	18	6	51*	44*
Cc1ccc(C(=O)c2cn[nH]c2-c2ccccc2O)cc1	-14	-2	-1	4	-12	nt	nt
Cc1cccc(/C=N/NC(=O)c2cc(C)nc3ccccc23)n1	-8	5	37	-10	10	nt	nt
N=C1/C(=C\c2coc3ccc(O)cc3c2=O)C(=O)N=C2SC=CN12	32	-7	16	21	-3	26	30*
O=C(CSc1ncnc2c1cnn2CCc1ccccc1)Nc1cccc(C(F)(F)F)c1	61*	0	38	24	-10	-8	-9
O=C(O)CC12CC3CC(C1)CC(n1ncc(NCC4CCCO4)c(Cl)c1=O)(C3)C2 (stereo not drawn)	1	0	6	-1	-17	nt	nt
COCCCN1C(=O)C(CC(=O)NCc2cccs2)CC(C(=O)N(C(C)C)C(C)C)=C1C (stereo not drawn)	nt	-6	nt	nt	nt	nt	nt
CN(C)C1CN(Cc2cn(Cc3ccc(F)cc3)nn2)S(=O)(=O)C1 (stereo not drawn)	nt	1	nt	nt	nt	nt	nt
N#Cc1ccccc1NC(=O)C(=O)NCC1CCCN1S(=O)(=O)c1cccs1 (stereo not drawn)	17	-2	29	-7	nt	21	-9
CC(c1ccccc1)C(Cc1nc2ccccc2[nH]1)c1nc2ccccc2[nH]1 (stereo not drawn)	45*	nt	36	6	-5	7	-20
O=C(CSc1ncc(-c2ccc(F)cc2)n1Cc1ccco1)Nc1nccs1	22	-5	46	12	-1	16	-9
O=C(Oc1ccc(Cl)c2cccnc12)N1CCCCC1	90*	-7	26	-5	-1	-15	-4
Cc1ccc(S(=O)(=O)NC(=O)C2(C)CCN2C(=O)CC2CCCC2)cc1 (stereo not drawn)	nt	-2	nt	nt	nt	nt	nt
Nc1cc(C(=O)OCC(=O)N2CCCC2=O)ccc1Cl	7	-2	4	-4	nt	nt	nt
C[C@@H]1CCCCO[C@@H](CN(C)S(=O)(=O)c2cn(C)cn2)[C@@H](C)CN([C@H](C)CO)C(=O)c2cc(N(C)C)ccc2O1	nt	-1	nt	nt	nt	nt	nt
CCCCCCN1C=CC(=C2C(=O)c3ccccc3C2=O)C=C1	-16	-10	21	-17	-5	nt	nt
Nc1[nH]c(C(=O)c2ccc(Br)cc2)c(-c2ccccc2Cl)c1C(=O)NCCc1c[nH]c2ccccc12	nt	-7	nt	nt	nt	nt	nt
COc1c(C)cc(Br)cc1C(=O)Nc1ccc(Cc2ccncc2)cc1	31	-4	41	18	3	-9	-5
SMILES	OX1R antag-1	GalR3 antagonist	OX1R antag-2	CHO parental Ca	GPR7 antagonist	OX1R Fluo8 conf	CHO Ca triplic
COC(=O)[C@]12C[C@H](CC(=O)N3CCN(C(=O)c4ccco4)CC3)C(=O)N(CCC3=CCCCC3)C1=C[C@H](C(C)(C)C)O[C@@H]2C	nt	-7	nt	nt	nt	nt	nt
COc1ccc(S(=O)(=O)NCCc2ccc(F)cc2)cc1	-13	-3	12	1	-5	nt	nt
O=C(NCc1ccccc1)[C@@H]1CCCN1C(=O)[C@H]1CCCN1C(=O)c1ccc(F)c(F)c1	nt	-1	nt	nt	nt	nt	nt
C[C@H](CO)N1C[C@H](C)[C@@H](CN(C)Cc2ccc(Oc3ccccc3)cc2)OCc2cnnn2CCCC1=O	nt	0	nt	nt	nt	nt	nt
CC(Oc1ccc2c3c(c(=O)oc2c1)CCCC3)C(=O)NCc1ccccn1 (stereo not drawn)	54*	3	20	-26	-8	-11	-14
CCCNC(=O)C1(C)CCCN(Cc2ccc(C)cc2)C1 (stereo not drawn)	nt	-2	nt	nt	nt	nt	nt
Cc1[nH]nc2c1C(c1ccc(Br)cc1)N(Cc1ccccc1)C2=O (stereo not drawn)	nt	-5	nt	nt	nt	nt	nt
CN1CCC(N(C)CC(=O)Nc2ccc3c(c2)OC(F)(F)O3)CC1	-1	-5	13	1	-7	nt	nt
O=c1c(O)c(-c2ccccc2)oc2ccccc12	nt	-7	nt	nt	nt	nt	nt
COc1cccc(C(=O)N[C@H](C(=O)N2CCC[C@H]2C(=O)NCc2ccccc2)C2CCCCC2)c1	nt	-1	nt	nt	nt	nt	nt
CCN(CC)c1nc(Nc2ccccc2)nc(Oc2ccc(=O)[nH]n2)n1	-22	-8	4	-29	-3	nt	nt
CCN(C(=O)COC(=O)c1ccc(Cl)cc1N)C1CCCCC1	-14	-5	29	-5	-6	nt	nt
COc1cc(CNC(C)C23CC4CC(CC(C4)C2)C3)ccc1OCC(=O)NC(C)(C)C (stereo not drawn)	-29	-12	13	-8	19	nt	nt
Cc1noc(C)c1NC(=O)N(C)C[C@H]1OCc2cnnn2CCCC(=O)N([C@H](C)CO)C[C@H]1C	nt	0	nt	nt	nt	nt	nt
O=C(O)c1ccc(N=N/C(=N\Nc2ccc(C(=O)O)cc2)c2ccccc2)cc1	-14	-4	24	-5	nt	nt	nt
CC(C)=CCOc1c2ccoc2c(OCC=C(C)C)c2oc(=O)ccc12	54*	0	13	-4	nt	5	53*
COc1cccc(/C(O)=C2/C(=O)C(=O)N(CCCN3CCOCC3)C2c2ccncc2)c1 (stereo not drawn)	-8	-2	21	-6	-7	nt	nt
CC(=O)N=c1cccc(NC(C)=O)n1O	86*	3	15	-6	-6	0	3

Screens: PubChem BioAssay, The Scripps Research Institute Molecular Screening Center
